# How the values were obtained:
# Serratia marcescens = assay: Antibacterial activity against Serratia marcescens SANK 72790; type: functional
# Outline: (§1)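 MIC by agar dilution on Nutrient Agar, following the NCCLS standard dilution method for aerobically growing bacteria.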
# Salmonella enteritidis = assay: Antibacterial activity against Salmonella enteritidis SANK 72390; type: functional, Salmonella enterica subsp. enterica serovar Enteritidis; settings: Salmonella enterica; outline: as §1
# Pseudomonas aeruginosa [1] = assay: Antibacterial activity against Pseudomonas aeruginosa SANK 73090; type: functional; outline: as §1
# Morganella morganii = assay: Antibacterial activity against Morganella morganii SANK 72990; type: functional; outline: as §1
# Pseudomonas aeruginosa [2] = assay: Antibacterial activity against Pseudomonas aeruginosa SANK 3719; type: functional; outline: as §1
# Enterobacter cloacae [3] = assay: Antibacterial activity against Enterobacter cloacae SANK 72690; type: functional; outline: as §1
# Escherichia coli [4] = assay: Antibacterial activity against Escherichia coli SANK 70569 (NIHJ JC-2); type: functional; outline: as §1
# Klebsiella pneumoniae = assay: Antibacterial activity against Klebsiella pneumoniae SANK 72490; type: functional; outline: as §1
# Pseudomonas aeruginosa [5] = assay: Antibacterial activity against Pseudomonas aeruginosa SANK 73190; type: functional; outline: as §1
# Enterobacter cloacae [6] = assay: Antibacterial activity against Enterobacter cloacae 846; type: functional; outline: as §1
# Escherichia coli [7] = assay: Antibacterial activity against Escherichia coli SANK 72290; type: functional; outline: as §1
# Proteus vulgaris = assay: Antibacterial activity against Proteus vulgaris SANK 72890; type: functional; outline: as §1
# Staphylococcus aureus [8] = assay: Antibacterial activity against Staphylococcus aureus SANK 70668; type: functional; outline: as §1
# Staphylococcus aureus [9] = assay: Antibacterial activity against Staphylococcus aureus SANK 71790; type: functional; outline: as §1
# Staphylococcus aureus [10] = assay: Antibacterial activity against Staphylococcus aureus SANK 71890 (MRSA); type: functional; outline: as §1
# Enterococcus faecalis = assay: Antibacterial activity against Enterococcus faecalis SANK 71990; type: functional; outline: as §1
structure (smiles),measurement,setting,value
CCCCCC[C@H]1OC(=O)CNC(=O)[C@@H]([C@H](C)OC)NC(=O)[C@H](CO)NC(=O)[C@H]([C@H](C)CC)NC(=O)[C@H](CC(C)C)N(C)C(=O)[C@@H]1C,MIC,Serratia marcescens,> 100 µg/mL
same,MIC,Salmonella enteritidis,50 µg/mL
same,MIC,Pseudomonas aeruginosa [1],> 100 µg/mL
same,MIC,Morganella morganii,> 100 µg/mL
same,MIC,Pseudomonas aeruginosa [2],> 100 µg/mL
same,MIC,Enterobacter cloacae [3],100 µg/mL
same,MIC,Escherichia coli [4],25 µg/mL
same,MIC,Klebsiella pneumoniae,50 µg/mL
same,MIC,Pseudomonas aeruginosa [5],> 100 µg/mL
same,MIC,Enterobacter cloacae [6],12.5 µg/mL
same,MIC,Escherichia coli [7],25 µg/mL
same,MIC,Proteus vulgaris,> 100 µg/mL
CCCCCC[C@H]1OC(=O)CNC(=O)[C@@H]([C@@H](C)O)NC(=O)[C@H](CO)NC(=O)[C@H]([C@@H](C)CC)NC(=O)[C@H](CC(C)C)N(C)C(=O)[C@@H]1C,MIC,Serratia marcescens,> 100 µg/mL
same,MIC,Salmonella enteritidis,> 100 µg/mL
same,MIC,Pseudomonas aeruginosa [1],> 100 µg/mL
same,MIC,Morganella morganii,> 100 µg/mL
same,MIC,Pseudomonas aeruginosa [2],> 100 µg/mL
same,MIC,Enterobacter cloacae [3],> 100 µg/mL
same,MIC,Escherichia coli [4],> 100 µg/mL
same,MIC,Klebsiella pneumoniae,> 100 µg/mL
same,MIC,Pseudomonas aeruginosa [5],> 100 µg/mL
same,MIC,Enterobacter cloacae [6],> 100 µg/mL
same,MIC,Escherichia coli [7],> 100 µg/mL
same,MIC,Proteus vulgaris,> 100 µg/mL
CCCCCC[C@H]1OC(=O)CNC(=O)[C@@H]([C@@H](C)O)NC(=O)[C@H](CO)NC(=O)[C@H]([C@H](C)CC)NC(=O)[C@H](CC(C)C)N(C)C(=O)[C@@H]1C,MIC,Serratia marcescens,> 100 µg/mL
same,MIC,Salmonella enteritidis,> 100 µg/mL
same,MIC,Pseudomonas aeruginosa [1],> 100 µg/mL
same,MIC,Morganella morganii,> 100 µg/mL
same,MIC,Pseudomonas aeruginosa [2],> 100 µg/mL
same,MIC,Enterobacter cloacae [3],> 100 µg/mL
same,MIC,Escherichia coli [4],> 100 µg/mL
same,MIC,Klebsiella pneumoniae,> 100 µg/mL
same,MIC,Pseudomonas aeruginosa [5],> 100 µg/mL
same,MIC,Enterobacter cloacae [6],100 µg/mL
same,MIC,Escherichia coli [7],> 100 µg/mL
same,MIC,Proteus vulgaris,> 100 µg/mL
CCCCCCCC[C@H]1OC(=O)CNC(=O)[C@H]([C@H](C)O)NC(=O)[C@H](CO)NC(=O)[C@H]([C@H](C)CC)NC(=O)[C@H](CC(C)C)N(C)C(=O)[C@@H]1C,MIC,Serratia marcescens,12.5 µg/mL
same,MIC,Salmonella enteritidis,6.25 µg/mL
same,MIC,Pseudomonas aeruginosa [1],> 100 µg/mL
same,MIC,Morganella morganii,> 100 µg/mL
same,MIC,Pseudomonas aeruginosa [2],> 100 µg/mL
same,MIC,Enterobacter cloacae [3],12.5 µg/mL
same,MIC,Escherichia coli [4],3.13 µg/mL
same,MIC,Klebsiella pneumoniae,3.13 µg/mL
same,MIC,Staphylococcus aureus [8],50 µg/mL
same,MIC,Staphylococcus aureus [9],50 µg/mL
same,MIC,Pseudomonas aeruginosa [5],> 100 µg/mL
same,MIC,Enterobacter cloacae [6],1.56 µg/mL
same,MIC,Staphylococcus aureus [10],50 µg/mL
same,MIC,Enterococcus faecalis,100 µg/mL
same,MIC,Escherichia coli [7],3.13 µg/mL
same,MIC,Proteus vulgaris,> 100 µg/mL
CCCCCC[C@H]1OC(=O)CNC(=O)[C@H]([C@H](C)O)NC(=O)[C@H](CO)NC(=O)[C@H]([C@H](C)CC)NC(=O)[C@H](CC(C)C)N(C)C(=O)[C@@H]1C,MIC,Serratia marcescens,100 µg/mL
same,MIC,Salmonella enteritidis,25 µg/mL
same,MIC,Pseudomonas aeruginosa [1],> 100 µg/mL
same,MIC,Morganella morganii,> 100 µg/mL
same,MIC,Pseudomonas aeruginosa [2],> 100 µg/mL
same,MIC,Enterobacter cloacae [3],50 µg/mL
same,MIC,Escherichia coli [4],12.5 µg/mL
same,MIC,Klebsiella pneumoniae,25 µg/mL
same,MIC,Staphylococcus aureus [8],> 100 µg/mL
same,MIC,Staphylococcus aureus [9],> 100 µg/mL
same,MIC,Pseudomonas aeruginosa [5],> 100 µg/mL
same,MIC,Enterobacter cloacae [6],6.25 µg/mL
same,MIC,Staphylococcus aureus [10],> 100 µg/mL
same,MIC,Enterococcus faecalis,> 100 µg/mL
same,MIC,Escherichia coli [7],12.5 µg/mL
same,MIC,Proteus vulgaris,> 100 µg/mL
CCCCCC[C@H]1OC(=O)CNC(=O)[C@@H]([C@H](C)O)NC(=O)[C@H](CO)NC(=O)[C@H]([C@@H](C)CC)NC(=O)[C@H](CC(C)C)N(C)C(=O)[C@@H]1C,MIC,Serratia marcescens,> 100 µg/mL
same,MIC,Salmonella enteritidis,50 µg/mL
same,MIC,Pseudomonas aeruginosa [1],> 100 µg/mL
same,MIC,Morganella morganii,> 100 µg/mL
same,MIC,Pseudomonas aeruginosa [2],> 100 µg/mL
same,MIC,Enterobacter cloacae [3],50 µg/mL
same,MIC,Escherichia coli [4],12.5 µg/mL
same,MIC,Klebsiella pneumoniae,25 µg/mL
same,MIC,Pseudomonas aeruginosa [5],> 100 µg/mL
same,MIC,Enterobacter cloacae [6],6.25 µg/mL
same,MIC,Escherichia coli [7],12.5 µg/mL
same,MIC,Proteus vulgaris,> 100 µg/mL
CCCCCCCCCC[C@H]1OC(=O)CNC(=O)[C@H]([C@H](C)O)NC(=O)[C@H](CO)NC(=O)[C@H]([C@H](C)CC)NC(=O)[C@H](CC(C)C)N(C)C(=O)[C@@H]1C,MIC,Serratia marcescens,3.13 µg/mL
same,MIC,Salmonella enteritidis,3.13 µg/mL
same,MIC,Pseudomonas aeruginosa [1],> 100 µg/mL
same,MIC,Morganella morganii,> 100 µg/mL
same,MIC,Pseudomonas aeruginosa [2],> 100 µg/mL
same,MIC,Enterobacter cloacae [3],3.13 µg/mL
same,MIC,Escherichia coli [4],1.56 µg/mL
same,MIC,Klebsiella pneumoniae,1.56 µg/mL
same,MIC,Staphylococcus aureus [8],6.25 µg/mL
same,MIC,Staphylococcus aureus [9],6.25 µg/mL
same,MIC,Pseudomonas aeruginosa [5],> 100 µg/mL
same,MIC,Enterobacter cloacae [6],1.56 µg/mL
same,MIC,Staphylococcus aureus [10],12.5 µg/mL
same,MIC,Enterococcus faecalis,12.5 µg/mL
same,MIC,Escherichia coli [7],1.56 µg/mL
same,MIC,Proteus vulgaris,> 100 µg/mL
CCCCCC[C@H]1OC(=O)CNC(=O)[C@H](CC)NC(=O)[C@H](CO)NC(=O)[C@H]([C@H](C)CC)NC(=O)[C@H](CC(C)C)N(C)C(=O)[C@@H]1C,MIC,Serratia marcescens,> 100 µg/mL
same,MIC,Salmonella enteritidis,100 µg/mL
same,MIC,Pseudomonas aeruginosa [1],> 100 µg/mL
same,MIC,Morganella morganii,> 100 µg/mL
same,MIC,Pseudomonas aeruginosa [2],> 100 µg/mL
same,MIC,Enterobacter cloacae [3],> 100 µg/mL
same,MIC,Escherichia coli [4],25 µg/mL
same,MIC,Klebsiella pneumoniae,50 µg/mL
same,MIC,Pseudomonas aeruginosa [5],> 100 µg/mL
same,MIC,Enterobacter cloacae [6],12.5 µg/mL
same,MIC,Escherichia coli [7],25 µg/mL
same,MIC,Proteus vulgaris,> 100 µg/mL
CCCCCC[C@H]1OC(=O)CNC(=O)[C@H]([C@H](C)O)NC(=O)[C@H](CO)NC(=O)[C@H]([C@H](C)CC)NC(=O)[C@H](CC(C)C)NC(=O)[C@@H]1C,MIC,Serratia marcescens,> 100 µg/mL
same,MIC,Salmonella enteritidis,> 100 µg/mL
same,MIC,Pseudomonas aeruginosa [1],> 100 µg/mL
same,MIC,Morganella morganii,> 100 µg/mL
same,MIC,Pseudomonas aeruginosa [2],> 100 µg/mL
same,MIC,Enterobacter cloacae [3],> 100 µg/mL
same,MIC,Escherichia coli [4],> 100 µg/mL
same,MIC,Klebsiella pneumoniae,> 100 µg/mL
same,MIC,Pseudomonas aeruginosa [5],> 100 µg/mL
same,MIC,Enterobacter cloacae [6],100 µg/mL
same,MIC,Escherichia coli [7],> 100 µg/mL
same,MIC,Proteus vulgaris,> 100 µg/mL

# Source: ChEMBL document CHEMBL1145725, “Synthesis and antimicrobial activity of novel globomycin analogues” (2003)
